Results: PubChem BioAssay AID2509 (Broad Institute, 2010)
Activity calls are given as the source filed them.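 The calls were made as follows: active = compounds cutting phorbol ester driven platelet P-selectin display by over 50% in every run; inconclusive = over 50% in some runs but not others; inactive = 50% or less in every run.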

System: human washed platelets, PMA-induced P-selectin, flow cytometry
Test: inhibitors of PMA-stimulated platelet P-selectin exposure, selectivity assay for platelet activation inhibitor project, cell-based, fluorescence, flow cytometry, platelets (AID 2509)
Conditions: at 30 µM; active compounds read high
Summary of the method: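 Test system: platelets, PMA-induced surface P-selectin expression. Probe or stimulus: PMA at 5 nM, platelet activating stimulus. Timing: compound 20 min before PMA, 15 min stimulation, 20 min staining. Technique: flow cytometry with PE-conjugated anti-P-selectin antibody.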

Structure (SMILES)	inhibition
C/C(=N/NC(=O)C1CCCC1)c1ccc(NC(=O)C(F)(F)F)cc1	9.5% (inactive)
Cc1ccc(-n2c(N)c(C#N)c(-c3ccccc3)c(C#N)c2=O)cc1	5.5% (inactive)
